The values that follow come from paper PMC6645473 (ACS Omega, 2018).

Where no end group is shown, it is not given here. [ ]: non-standard residue; d: D form. Nle = CCCC[C@H](N)C(=O)O; Nva = CCC[C@H](N)C(=O)O; Aib = CC(C)(N)C(=O)O

In the assay the test system is Aβ1–42 toxicity in PC-12 cells. Put plainly: MTT cell viability assay, Aβ1–42 co-incubated with tetrapeptides. Type of assay: cell-based. Conditions: calculated from OD570 of MTT assay in PC-12 cells. An outline of the steps: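 PC-12 cells were grown in F-12K with 5% FBS and 10% horse serum and used at 70% confluence. For the assay, medium was switched to F-12K with 10% FBS, and cells were seeded at 17 000/well overnight. Monomerized Aβ1–42 was added with test peptide (DMSO stock diluted in PBS; 1:1, 1:5, 1:10) for 6 h. MTT was then added for 4 h, followed by DMSO solubilization and OD570. Inhibition % = 100×(OD peptide+Aβ − OD Aβ)/(OD control − OD Aβ).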

As for VVI[dA] [compound 39], the “inhibition (%) of Aβ1–42 (2 μM)” value is listed as 0% (test peptide 2 μM) and 4.0% (test peptide 20 μM).

For the substance VV[dA]A [compound 27], the “inhibition (%) of Aβ1–42 (2 μM)” value is reported as 0% (test peptide 2 μM), 0% (test peptide 10 μM) and 11.0% (test peptide 20 μM).

V[dL]IA [compound 14]: the “inhibition (%) of Aβ1–42 (2 μM)” value is given as 5.0% (test peptide 2 μM), 0% (test peptide 10 μM) and 1.0% (test peptide 20 μM).

In the case of Val-Val-Ile-Leu [compound 41], the “inhibition (%) of Aβ1–42 (2 μM)” value is listed as 0% (test peptide 2 μM), 0% (test peptide 10 μM) and 0% (test peptide 20 μM).

In the case of Val-Val-Ile-Phe [compound 44], the “inhibition (%) of Aβ1–42 (2 μM)” value was 0% (test peptide 2 μM), 0% (test peptide 10 μM) and 0% (test peptide 20 μM).

In the case of VV[Aib]A [compound 34], the “inhibition (%) of Aβ1–42 (2 μM)” value is recorded as 1.0% (test peptide 2 μM), 0% (test peptide 10 μM) and 11.0% (test peptide 20 μM).

With V[dP]IA [compound 18], the “inhibition (%) of Aβ1–42 (2 μM)” value by setting is: (test peptide 2 μM) 7.0%; (test peptide 10 μM) 20.0%; (test peptide 20 μM) 64.0%.

Turning to [dA]VIA [compound 3], the “inhibition (%) of Aβ1–42 (2 μM)” value reads like this: (test peptide 2 μM) 0%; (test peptide 10 μM) 0%; (test peptide 20 μM) 0%.

As for VV[Nva]A [compound 37], the “inhibition (%) of Aβ1–42 (2 μM)” value was 0% (test peptide 2 μM), 0% (test peptide 10 μM) and 1.0% (test peptide 20 μM).

On to Val-Val-Phe-Ala [compound 36], for which the “inhibition (%) of Aβ1–42 (2 μM)” value (test peptide 2 μM) is on record as 0%, the “inhibition (%) of Aβ1–42 (2 μM)” value (test peptide 10 μM) is 0% and the “inhibition (%) of Aβ1–42 (2 μM)” value (test peptide 20 μM) is recorded as 0%.

For “Val-Val-Ile-Ala [compound 1, reference compound]”, the “inhibition (%) of Aβ1–42 (2 μM)” value reads like this: (test peptide 2 μM) 8.0%; (test peptide 10 μM) 30.0%.

In the case of V[dA]IA [compound 13], the “inhibition (%) of Aβ1–42 (2 μM)” value runs as follows: (test peptide 2 μM) 0%; (test peptide 10 μM) 0%; (test peptide 20 μM) 0%.

With VV[dL]A [compound 28], the “inhibition (%) of Aβ1–42 (2 μM)” value was 0% (test peptide 2 μM), 2.0% (test peptide 10 μM) and 10.0% (test peptide 20 μM).

Take Val-Leu-Ile-Ala [compound 15]: the “inhibition (%) of Aβ1–42 (2 μM)” value (test peptide 2 μM) is on record as 0%, the “inhibition (%) of Aβ1–42 (2 μM)” value (test peptide 10 μM) is reported as 0% and the “inhibition (%) of Aβ1–42 (2 μM)” value (test peptide 20 μM) is 13.0%.

On to [Nva]VIA [compound 11], for which the “inhibition (%) of Aβ1–42 (2 μM)” value (test peptide 2 μM) is given as 0%, the “inhibition (%) of Aβ1–42 (2 μM)” value (test peptide 10 μM) is listed as 0% and the “inhibition (%) of Aβ1–42 (2 μM)” value (test peptide 20 μM) is 0%.

As for Val-Val-Pro-Ala [compound 33], the “inhibition (%) of Aβ1–42 (2 μM)” value runs as follows: (test peptide 2 μM) 0%; (test peptide 10 μM) 0%; (test peptide 20 μM) 3.0%.

For VV[Nle]A [compound 38], the “inhibition (%) of Aβ1–42 (2 μM)” value (test peptide 2 μM) was 0%, the “inhibition (%) of Aβ1–42 (2 μM)” value (test peptide 10 μM) is 0% and the “inhibition (%) of Aβ1–42 (2 μM)” value (test peptide 20 μM) is reported as 0%.

In the case of Val-Val-Leu-Ala [compound 29], the “inhibition (%) of Aβ1–42 (2 μM)” value is on record as 10.0% (test peptide 2 μM), 0% (test peptide 10 μM) and 0% (test peptide 20 μM).
